The values below come from ChEMBL document CHEMBL4364341, “Radiosensitization of Head and Neck Squamous Cell Carcinoma (HNSCC) by a Podophyllotoxin” (ACS Med Chem Lett, 2019).

The source made the active and inactive calls. The calls are words filed in the database; no cut-off is given here.

For assay [1], the system named is FaDu. Nature of the assay: Antiproliferative activity against human FADU cells assessed as fractional inhibition at 5 uM after 6 days in absence of irradiation by MTT assay. Type of assay: functional. The method, boiled down: (§1)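 FaDu or SCC-25 cells were grown in DMEM with 10% FBS at 37 °C and 5% CO2. They were seeded at 1000 cells/well in 96-well plates for 24 h, then dosed with compound (fresh DMSO stock diluted in medium) or vehicle. After 1 h, X-rays were given with a sliding 5 mm lead shield, so one plate held 0, 2.5, 5 and 10 Gy columns. After 6 days, MTT (0.5 mg/mL, 45 min) was added, then DMSO, and A570 was read. Values were normalised to the unirradiated vehicle control. Fractional inhibition = 1 − surviving fraction.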
On the technique in general: Formazan colour is commonly taken as a measure of viable cells.

In assay [2] the test system is FaDu. In words: Induction of cell cycle arrest in human FADU cells assessed as decrease in CDK1 at 0.5 uM incubated for 48 hrs by immunoblot analysis. In kind it is functional, cell-based. An outline of the steps: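 FaDu cells received compound at 0.5 μM, 5 Gy IR, or both. After 48 h, lysates were immunoblotted for NRF2, cyclin B1, CDK1, Bax and Bcl-2. Membranes were then stripped and reprobed for β-actin as the loading control.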
Background: A western blot detects proteins with antibodies after separation by electrophoresis.

Assay [3] relates to SCC-25. In words: Synergistic induction of apoptosis in human SCC25 cells at 0.5 uM followed irradiation with 5Gy IR incubated for 48 hrs by annexin V FITC and propidium iodide staining based flow cytometry. In kind it is functional. The method, boiled down:
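FaDu or SCC-25 cells, untreated, given 5 Gy IR, drug, or both. Apoptotic cells measured by annexin V flow cytometry 48 h after treatment. Percentage compared with control by t test.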

In assay [4] the test system is SCC-25. Nature of the assay: Synergistic antiproliferative activity against human SCC25 cells assessed as fractional inhibition at 0.05 uM preincubated for 1 hr followed by irradiation with 2.5 Gy IR and measured after 6 days by MTT assay (reference value: 0.011). In kind it is functional. An outline of the steps:
(§2)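 SCC-25 cells seeded 1000/well in 96-well plates in DMEM/10% FBS and left 24 h. Drug or vehicle added, then after 1 h X-irradiated to 2.5, 5 or 10 Gy on one plate using a shifted lead shield. Plates incubated 6 days, then MTT (0.5 mg/mL, 45 min), DMSO solubilisation, absorbance at 570 nm. Fractional inhibition = 1 − fraction of surviving cells.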

For assay [5], the system named is SCC-25. Nature of the assay: Synergistic antiproliferative activity against human SCC25 cells assessed as combination index at 0.5 uM preincubated for 1 hr followed by irradiation with 10 Gy IR and measured after 6 days by MTT assay. In kind it is functional. An outline of the steps: (§3)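 SCC-25 cells grown in DMEM with 10% FBS at 37 °C, 5% CO2, seeded 1000 cells/well in 96-well plates and left 24 h. Drug in DMSO, diluted in complete medium, added 1 h before X-irradiation. A movable 5 mm lead shield gave 0, 2.5, 5 or 10 Gy on one plate. After 6 days, MTT readout at 570 nm. Combination index by Chou–Talalay from viability data.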

The test system of assay [6] is SCC-25. Nature of the assay: Synergistic antiproliferative activity against human SCC25 cells assessed as combination index at 0.5 uM preincubated for 1 hr followed by irradiation with 5 Gy IR and measured after 6 days by MTT assay. Type of assay: functional. An outline of the steps: as §3
Assay [7] concerns FaDu. In words: Synergistic induction of cell cycle arrest in human FADU cells assessed as decrease in cyclin B1 at 0.5 uM followed by irradiation with 5 Gy IR incubated for 48 hrs by immunoblot analysis. Type of assay: functional, cell-based. An outline of the steps: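 FaDu cells received drug, 5 Gy IR, or both; vehicle-only controls. Lysates collected after 48 h and immunoblotted with primary antibodies to NRF2, cyclin B1, CDK1, Bax and Bcl-2. Membranes stripped and reprobed for beta-actin as loading control.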

The subject of assay [8] is SCC-25. In words: Synergistic antiproliferative activity against human SCC25 cells assessed as fractional inhibition at 0.5 uM preincubated for 1 hr followed by irradiation with 5 Gy IR and measured after 6 days by MTT assay (reference value: 0.133). Type of assay: functional. An outline of the steps: as §2
The subject of assay [9] is SCC-25. Nature of the assay: Synergistic antiproliferative activity against human SCC25 cells assessed as fractional inhibition at 5 uM preincubated for 1 hr followed by irradiation with 2.5 Gy IR and measured after 6 days by MTT assay (reference value: 0.011). In kind it is functional. An outline of the steps: as §2
In assay [10] the test system is FaDu. In words: Synergistic antiproliferative activity against human FADU cells assessed as fractional inhibition at 0.005 uM preincubated for 1 hr followed by irradiation with 5 Gy IR and measured after 6 days by MTT assay (reference value: 0.097). Type of assay: functional. The method, boiled down: as §1
Assay [11] deals with FaDu. In words: Synergistic antiproliferative activity against human FADU cells assessed as combination index at 0.005 uM preincubated for 1 hr followed by irradiation with 5 Gy IR and measured after 6 days by MTT assay. In kind it is functional. An outline of the steps:
(§4)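 Combination index was calculated by the Chou–Talalay median-effect method from the 6-day MTT viability data of the single-plate compound/X-ray (2.5, 5, 10 Gy) design. CI < 1 denotes synergy, CI = 1 additivity and CI > 1 antagonism.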

The test system of assay [12] is FaDu. In words: Synergistic antiproliferative activity against human FADU cells assessed as combination index at 0.05 uM preincubated for 1 hr followed by irradiation with 2.5 Gy IR and measured after 6 days by MTT assay. Type of assay: functional. The method, boiled down: as §4
The test system of assay [13] is FaDu. In words: Antiproliferative activity against human FADU cells assessed as fractional inhibition at 0.05 uM after 6 days in absence of irradiation by MTT assay. Type of assay: functional. An outline of the steps: as §1
For assay [14], the system named is FaDu. Nature of the assay: Synergistic antiproliferative activity against human FADU cells assessed as combination index at 5 uM preincubated for 1 hr followed by irradiation with 2.5 Gy IR and measured after 6 days by MTT assay. Type of assay: functional. The method, boiled down:
as §4

The subject of assay [15] is FaDu. In words: Synergistic antiproliferative activity against human FADU cells assessed as fractional inhibition at 0.5 uM preincubated for 1 hr followed by irradiation with 2.5 Gy IR and measured after 6 days by MTT assay (reference value: 0.131). Type of assay: functional. The method, boiled down: as §1
For assay [16], the system named is FaDu. In words: Synergistic induction of cell cycle arrest in human FADU cells assessed as decrease in accumulation at S phase at 0.5 uM followed irradiation with 5Gy IR incubated for 24 hrs by propidium iodide staining based flow cytometry. Type of assay: functional. The method, boiled down: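 FaDu or SCC-25 cells, untreated, given 5 Gy IR, drug, or drug plus 5 Gy. Cell-cycle distribution by propidium iodide staining and flow cytometry at 6 h and 24 h after treatment. G0/G1, S and G2/M fractions compared with control by t test.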
(In general: Flow cytometry measures light scatter and fluorescence of single cells or particles in a stream.)

In assay [17] the test system is FaDu. In words: Synergistic antiproliferative activity against human FADU cells assessed as combination index at 0.05 uM preincubated for 1 hr followed by irradiation with 10 Gy IR and measured after 6 days by MTT assay. Type of assay: functional. The method, boiled down:
as §4

For assay [18], the system named is FaDu. Nature of the assay: Synergistic antiproliferative activity against human FADU cells assessed as fractional inhibition at 0.05 uM preincubated for 1 hr followed by irradiation with 5 Gy IR and measured after 6 days by MTT assay (reference value: 0.097). In kind it is functional. The method, boiled down:
as §1

In assay [19] the test system is SCC-25. Nature of the assay: Synergistic antiproliferative activity against human SCC25 cells assessed as fractional inhibition at 0.05 uM preincubated for 1 hr followed by irradiation with 5 Gy IR and measured after 6 days by MTT assay (reference value: 0.133). In kind it is functional. An outline of the steps:
as §2

Assay [20] relates to SCC-25. Nature of the assay: Synergistic antiproliferative activity against human SCC25 cells assessed as combination index at 5 uM preincubated for 1 hr followed by irradiation with 10 Gy IR and measured after 6 days by MTT assay. Type of assay: functional. The method, boiled down: as §3
Assay [21] relates to FaDu. In words: Synergistic antiproliferative activity against human FADU cells assessed as combination index at 0.5 uM preincubated for 1 hr followed by irradiation with 2.5 Gy IR and measured after 6 days by MTT assay. In kind it is functional. The method, boiled down:
as §4

For `COc1ccc2c(c1)N(CCO)C1=C(C(=O)OC1)C2c1ccccc1` (stereo unspecified), the “fractional inhibitory concentration index (FICI)” value in the assay with FaDu [1] is 0.437; in the assay with SCC-25 [4] it was 0.74; in the assay with SCC-25 [8], 0.658; in the assay on SCC-25 [9], 0.531; in the assay with FaDu [10], 0.136; in the assay on FaDu [13], 0.186. In addition, the “fractional inhibitory concentration index (FICI)” value with FaDu [15] was 0.443; in the assay with FaDu [18], 0.239; in the assay with SCC-25 [19], 0.05. For the same molecule, the outcome in the assay on FaDu [2], with FaDu [7] and in the assay with FaDu [16] was Active. Further, the “fold change (FC)” value with SCC-25 [3] was 7. Further, the CI is on record as 0.663 in the assay with SCC-25 [5]; 0.395 in the assay with SCC-25 [6]; 1.822 in the assay on FaDu [11]; 0.234 in the assay on FaDu [12]; 1.225 in the assay on FaDu [14]; 0.572 with FaDu [17]. The values for the CI in the assay on SCC-25 [20] and in the assay on FaDu [21] were 1.017 and 0.377, respectively.
